Measurements reported in ChEMBL document CHEMBL3875172, “Evaluation of the anti-malarial activity and cytotoxicity of 2,4-diamino-pyrimidine-based kinase inhibitors” (Eur J Med Chem, 2016).

Legend:
[1] = Cytotoxicity against African green monkey Vero cells at 10 uM after 4 days by fluorescence assay; assay type: toxicity, cell-based; settings: chlorocebus sabaeus, 96 h
Summary of the method: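 GFP-expressing Vero cells (stably transfected with pEGFP-N1), maintained in MEM with 10% heat-inactivated FBS, L-glutamine, pyruvate and geneticin. Seeded at 3.3 × 10^4 cells/ml onto compound at […] (so in the source), then incubated 4 days at 37 °C, 5% CO2. Read by bottom fluorescence (ex 530/em 590 nm) as percent cytotoxicity. Ellipticine positive control; 0.5% DMSO negative control.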

Plasmodium falciparum [2] = assay: Antimalarial activity against multidrug-resistant Plasmodium falciparum K1 infected human erythrocytes assessed as reduction in parasite viability after 24 hrs by [3H]-hypoxanthine incorporation assay; assay type: functional
Summary of the method: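 K1 parasites cultured in RPMI-1640 with 25 mM HEPES, 25 mM NaHCO3, 10% […] human serum and erythrocytes at 37 C, 3% CO2. Early ring-stage culture (1% parasitemia, 1.5% Hct) was exposed to compounds in duplicate for 24 h, then [3H]hypoxanthine was added for a further 18-20 h. Incorporation was scintillation-counted, and IC50 (50% growth reduction) was taken from fitted curves. The vehicle was 0.5% DMSO.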

[3] = Cytotoxicity against African green monkey Vero cells after 72 hrs by MTT assay; assay type: toxicity, cell-based, Chlorocebus sabaeus
Summary of the method: (§1)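 Dose-response MTT assay in cells grown in DMEM with 10% FBS, penicillin and streptomycin at 37 °C, 5% CO2. Cells were precultured 16–18 h, then exposed to compound for 72 h. MTT was added for 3 h, formazan dissolved in DMSO, and absorbance read at 570 nm. Gefitinib positive control; 0.5% DMSO negative control.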

[4] = Cytotoxicity against human A549 cells after 72 hrs by MTT assay; assay type: toxicity, cell-based; summary of the method: as §1
[5] = target: Tyrosine-protein kinase JAK2 (Homo sapiens, UniProt O60674); assay: Inhibition of human JAK2 using poly (Glu:Tyr) as substrate
Summary of the method: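 Antibody Beacon tyrosine kinase fluorescence assay, run as for EGFR. Reaction held 10 ng JAK2 enzyme, 0.1 mg/ml poly(Glu:Tyr) and 0.1 mg/ml ATP.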

[6] = target: T1, Tyrosine-protein kinase JAK3 (Homo sapiens, UniProt P52333); assay: Inhibition of human JAK3 using poly (Glu:Tyr) as substrate
T1 sequence (P52333 whole entry): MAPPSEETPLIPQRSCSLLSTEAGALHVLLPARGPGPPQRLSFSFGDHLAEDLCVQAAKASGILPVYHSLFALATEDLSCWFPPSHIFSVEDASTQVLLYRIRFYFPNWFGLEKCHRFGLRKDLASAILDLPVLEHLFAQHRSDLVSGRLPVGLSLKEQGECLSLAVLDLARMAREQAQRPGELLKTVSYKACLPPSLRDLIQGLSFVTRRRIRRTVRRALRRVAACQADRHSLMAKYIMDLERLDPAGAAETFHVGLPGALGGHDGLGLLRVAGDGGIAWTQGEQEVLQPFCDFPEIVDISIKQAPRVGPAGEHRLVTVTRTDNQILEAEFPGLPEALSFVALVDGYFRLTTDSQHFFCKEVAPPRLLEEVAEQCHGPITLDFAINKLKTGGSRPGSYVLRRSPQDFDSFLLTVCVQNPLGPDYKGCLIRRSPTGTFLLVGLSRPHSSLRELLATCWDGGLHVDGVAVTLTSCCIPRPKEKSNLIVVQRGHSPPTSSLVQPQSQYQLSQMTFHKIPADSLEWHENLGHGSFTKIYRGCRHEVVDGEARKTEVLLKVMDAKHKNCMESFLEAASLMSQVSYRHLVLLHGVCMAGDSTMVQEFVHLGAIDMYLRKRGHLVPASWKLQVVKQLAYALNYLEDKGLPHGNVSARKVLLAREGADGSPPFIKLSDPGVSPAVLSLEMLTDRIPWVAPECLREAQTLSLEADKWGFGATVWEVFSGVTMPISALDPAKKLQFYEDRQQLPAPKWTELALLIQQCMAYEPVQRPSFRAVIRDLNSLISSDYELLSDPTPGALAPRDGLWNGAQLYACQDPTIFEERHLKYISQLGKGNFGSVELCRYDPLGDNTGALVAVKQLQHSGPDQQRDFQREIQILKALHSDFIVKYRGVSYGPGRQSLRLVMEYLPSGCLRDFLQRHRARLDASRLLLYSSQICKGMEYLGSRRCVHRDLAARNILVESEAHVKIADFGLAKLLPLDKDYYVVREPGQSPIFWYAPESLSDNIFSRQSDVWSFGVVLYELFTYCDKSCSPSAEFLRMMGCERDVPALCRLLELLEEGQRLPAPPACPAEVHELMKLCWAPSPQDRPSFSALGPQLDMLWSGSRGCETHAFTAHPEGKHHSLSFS
Summary of the method: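 Antibody Beacon tyrosine kinase fluorescence assay, run as for EGFR. Reaction held 3 ng JAK3 enzyme, 0.1 mg/ml poly(Glu:Tyr) and 0.1 mg/ml ATP.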

[7] = target: Epidermal growth factor receptor (Homo sapiens, UniProt P00533); assay: Inhibition of human EGFR using poly (Glu:Tyr) as substrate measured for 1.5 hrs by oregon green 488 dye-based fluorescence assay
Plasmodium falciparum [8] = assay: Antimalarial activity against Plasmodium falciparum 3D7 by high throughput screening assay; assay type: functional
[9] = Cytotoxicity against human HepG2 cells at 10uM; assay type: toxicity, cell-based; settings: hepg2, 10 µM

Epidermal growth factor receptor, sequence (P00533 whole entry): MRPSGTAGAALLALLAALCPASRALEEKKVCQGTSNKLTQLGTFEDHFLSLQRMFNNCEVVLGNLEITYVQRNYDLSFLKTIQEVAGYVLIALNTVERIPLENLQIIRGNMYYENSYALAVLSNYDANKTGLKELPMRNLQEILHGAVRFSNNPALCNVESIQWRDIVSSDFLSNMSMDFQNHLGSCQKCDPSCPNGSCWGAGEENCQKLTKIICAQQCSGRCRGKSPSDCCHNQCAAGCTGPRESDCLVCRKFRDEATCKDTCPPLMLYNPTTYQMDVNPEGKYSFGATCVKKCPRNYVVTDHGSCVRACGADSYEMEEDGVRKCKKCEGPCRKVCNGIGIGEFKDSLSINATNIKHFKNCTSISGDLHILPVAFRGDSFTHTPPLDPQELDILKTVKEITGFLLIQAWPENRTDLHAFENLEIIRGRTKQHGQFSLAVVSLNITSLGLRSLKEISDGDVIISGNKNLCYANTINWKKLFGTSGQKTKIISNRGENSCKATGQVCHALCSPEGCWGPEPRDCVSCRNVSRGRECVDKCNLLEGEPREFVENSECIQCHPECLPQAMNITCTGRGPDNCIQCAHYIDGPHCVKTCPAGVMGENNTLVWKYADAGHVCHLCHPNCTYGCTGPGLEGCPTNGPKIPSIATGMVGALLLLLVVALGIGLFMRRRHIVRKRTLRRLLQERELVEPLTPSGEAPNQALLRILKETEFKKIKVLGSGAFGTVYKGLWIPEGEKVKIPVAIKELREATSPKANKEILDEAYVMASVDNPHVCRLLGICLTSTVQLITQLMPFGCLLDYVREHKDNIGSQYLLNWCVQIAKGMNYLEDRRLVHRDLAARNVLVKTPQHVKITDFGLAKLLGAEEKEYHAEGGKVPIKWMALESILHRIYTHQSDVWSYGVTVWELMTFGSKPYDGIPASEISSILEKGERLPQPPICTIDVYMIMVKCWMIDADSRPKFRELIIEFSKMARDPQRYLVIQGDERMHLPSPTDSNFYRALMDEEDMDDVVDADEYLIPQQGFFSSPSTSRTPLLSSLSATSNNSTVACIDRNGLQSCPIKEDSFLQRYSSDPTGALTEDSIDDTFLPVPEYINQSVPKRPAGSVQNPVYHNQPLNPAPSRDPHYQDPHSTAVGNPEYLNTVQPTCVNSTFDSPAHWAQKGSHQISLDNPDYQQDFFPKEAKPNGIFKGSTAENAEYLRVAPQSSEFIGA
Tyrosine-protein kinase JAK2, sequence (O60674 whole entry): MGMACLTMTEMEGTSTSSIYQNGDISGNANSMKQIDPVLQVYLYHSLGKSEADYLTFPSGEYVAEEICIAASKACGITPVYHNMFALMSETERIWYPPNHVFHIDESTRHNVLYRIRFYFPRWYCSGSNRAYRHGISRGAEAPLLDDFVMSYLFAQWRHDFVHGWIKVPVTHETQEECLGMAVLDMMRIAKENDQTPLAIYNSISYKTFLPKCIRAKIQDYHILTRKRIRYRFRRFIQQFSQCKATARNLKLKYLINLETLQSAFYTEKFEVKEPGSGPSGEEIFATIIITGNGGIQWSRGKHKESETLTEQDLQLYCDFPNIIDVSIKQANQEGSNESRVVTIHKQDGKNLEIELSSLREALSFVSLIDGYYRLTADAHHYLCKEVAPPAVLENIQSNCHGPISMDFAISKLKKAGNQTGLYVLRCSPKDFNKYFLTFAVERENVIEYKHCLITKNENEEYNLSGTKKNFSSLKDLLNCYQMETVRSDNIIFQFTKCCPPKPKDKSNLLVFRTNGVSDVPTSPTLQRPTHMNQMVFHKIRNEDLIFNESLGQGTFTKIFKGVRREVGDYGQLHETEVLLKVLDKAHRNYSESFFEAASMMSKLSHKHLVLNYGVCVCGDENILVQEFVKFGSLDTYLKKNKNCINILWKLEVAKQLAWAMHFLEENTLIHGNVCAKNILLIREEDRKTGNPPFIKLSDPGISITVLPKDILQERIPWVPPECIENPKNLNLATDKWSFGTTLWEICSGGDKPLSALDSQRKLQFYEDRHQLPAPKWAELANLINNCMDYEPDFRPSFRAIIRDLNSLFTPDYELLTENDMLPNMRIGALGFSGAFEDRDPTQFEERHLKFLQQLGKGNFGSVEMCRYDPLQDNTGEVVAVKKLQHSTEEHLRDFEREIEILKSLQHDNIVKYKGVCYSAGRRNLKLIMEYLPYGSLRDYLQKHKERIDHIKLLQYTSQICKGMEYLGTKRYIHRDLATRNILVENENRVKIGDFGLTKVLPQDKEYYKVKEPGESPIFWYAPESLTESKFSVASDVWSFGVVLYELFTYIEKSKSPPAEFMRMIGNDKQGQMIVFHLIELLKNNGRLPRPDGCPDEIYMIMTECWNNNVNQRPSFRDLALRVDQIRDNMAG

Structure (SMILES)	Activity [1] [%]	IC50 (Plasmodium falciparum [2]) [µM]	further results
Cc1cccc(Nc2ncc(C(N)=O)c(Nc3cccc(C)c3)n2)c1	96	–	–
c1cc(Nc2ccc(N3CCOCC3)cc2)nc(Nc2ccc(N3CCOCC3)cc2)n1	25	–	–
Cc1cc(Nc2nccc(Nc3cccc(S(N)(=O)=O)c3)n2)ccc1N1CCN(C)CC1	66	3.86	EC50 at 72 h [3]: > 100 µM; EC50 at 72 h [4]: 4.2 µM; IC50 [5]: 126 nM; IC50 [6]: 4.1 µM; IC50 [7]: > 150 µM
Cc1cc(Nc2ncc(C#N)c(Nc3cccc(S(N)(=O)=O)c3)n2)ccc1N1CCN(C)CC1	94	5.56	–
CN1CCN(c2ccc(Nc3nccc(Nc4cccc(S(N)(=O)=O)c4)n3)cc2)CC1	80	7.25	–
Cc1cc(Nc2nccc(Nc3ccccc3C(N)=O)n2)ccc1N1CCN(C)CC1	92	1.06	–
NS(=O)(=O)c1cccc(Nc2ccnc(Nc3ccc(N4CCOCC4)cc3)n2)c1	35	8.97	EC50 at 72 h [3]: 37 µM; EC50 at 72 h [4]: 9.4 µM; IC50 [5]: 129 nM; IC50 [6]: 7.1 µM; IC50 [7]: > 100 µM
CNC(=O)c1cnc(Nc2ccc(N3CCOCC3)cc2)nc1Nc1cccc(OC(C)C)c1	–	–	IC50 (Plasmodium falciparum [8]): 759 nM; Activity [9]: 19%
CNC(=O)c1cnc(Nc2ccc(N3CCN(C)CC3)cc2)nc1Nc1cccc([N+](=O)[O-])c1	–	–	IC50 (Plasmodium falciparum [8]): 138 nM; Activity [9]: 16%
C[C@H]1[C@@H](O)O[C@@H]2O[C@@]3(C)CC[C@H]4[C@H](C)CC[C@@H]1[C@@]24OO3 [ARTENIMOL]	–	0.00254	–
Cc1cc(Nc2nc(Nc3cccc(S(N)(=O)=O)c3)ncc2C#N)ccc1N1CCN(C)CC1	33	–	–
NC(=O)c1ccccc1Nc1ccnc(Nc2ccc(N3CCOCC3)cc2)n1	68	4.39	–
COc1cnc(Nc2ccc(N3CCN(C)CC3)c(C)c2)nc1Nc1cccc(S(N)(=O)=O)c1	88	5.26	–
Cc1cccc(Nc2ccnc(Nc3ccc(N4CCN(C)CC4)cc3)n2)c1	94	0.431	EC50 at 72 h [3]: 1 µM; EC50 at 72 h [4]: 7.1 µM; IC50 [5]: 140 nM; IC50 [6]: 2.1 µM; IC50 [7]: 11 µM
Cc1cccc(Nc2ccnc(Nc3ccc(N4CCOCC4)cc3)n2)c1	74	–	–
O[C@@H](c1cc(C(F)(F)F)nc2c(C(F)(F)F)cccc12)[C@H]1CCCCN1 [(S,R)-MEFLOQUINE]	–	0.07	–
Cc1cc(Nc2ncc(C#N)c(Nc3cccc(S(C)(=O)=O)c3)n2)ccc1N1CCN(C)CC1	92	4.72	–
CCN(CC)CCCC(C)Nc1ccnc2cc(Cl)ccc12 (stereo not drawn) [CHLOROQUINE]	45	–	–
Cc1cccc(Nc2ccnc(Nc3ccc(N4CCN(C)CC4)c(C)c3)n2)c1	94	0.647	EC50 at 72 h [3]: 2 µM; EC50 at 72 h [4]: 3.5 µM; IC50 [5]: 50 nM; IC50 [6]: 1.8 µM; IC50 [7]: > 150 µM
Cc1cccc(Nc2ncc(C#N)c(Nc3cccc(C)c3)n2)c1	40	–	–
CN1CCN(c2ccc(Nc3nccc(Nc4ccccc4C(N)=O)n3)cc2)CC1	91	1.5	–
CN1CCN(c2ccc(Nc3ncc(C#N)c(Nc4ccccc4C(N)=O)n3)cc2)CC1	–	–	IC50 (Plasmodium falciparum [8]): 40 nM; Activity [9]: 43%
Cc1cc(Nc2ncc(C#N)c(Nc3ccccc3C(N)=O)n2)ccc1N1CCN(C)CC1	94	3.93	IC50 (Plasmodium falciparum [8]): 9 nM; Activity [9]: 99%
Cc1cccc(Nc2ccnc(Nc3cccc(C)c3)n2)c1	94	–	–
Cc1cc(Nc2ncc(C#N)c(Nc3cccc(S(=O)(=O)NC(C)(C)C)c3)n2)ccc1N1CCN(C)CC1	31	4.56	EC50 at 72 h [3]: 45.4 µM; EC50 at 72 h [4]: > 100 µM; IC50 [5]: > 100000 nM; IC50 [6]: > 100 µM; IC50 [7]: > 150 µM
